# Calls of active or inactive are those of the source. The calls are words filed in the database; no cut-off is given here.
# Legend:
# Mus musculus [1] = assay: Inhibition of FAM108A1 in C57B1/6J mouse brain membrane at 16 mg/kg, ip after 4 hrs by competitive activity-based protein profiling-MudPIT method; type: functional, organism-based; design: dose 16 mg/kg
# Summary of the method: (§1)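 After i.p. dosing in 4:1 PEG300:Tween80, male C57Bl/6J mice were killed at 4 h. Brain membrane proteomes from treated and vehicle mice were labelled with FP-biotin. Labelled proteins were enriched on avidin, digested on-bead with trypsin and analysed by multidimensional LC-MS. Proteins were identified by SEQUEST, and dosed samples were compared with vehicle.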
# Mus musculus [2] = assay: Antinociceptive activity against formalin-induced pain in C57B1/6J mouse assessed as paw lifting or licking during early phase (0 to 10 mins) at 40 m/kg, po administered 2 hrs before formalin challenge; type: functional, organism-based
# Mus musculus [3] = assay: Inhibition of MAGL in intraperitoneally dosed C57B1/6J mouse brain membrane assessed as increase in 2-AG level after 4 hrs relative to control; type: functional, organism-based
# Summary of the method: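 Male C57Bl/6J mice dosed i.p. in 4:1 v/v PEG300:Tween80, with vehicle controls; killed at set times (0.5-24 h, or 4 h). Brain membrane 2-AG hydrolysis measured by LC-MS substrate assay, and brain 2-AG measured by lipid LC-MS, relative to vehicle.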
# [4] = target: T1, Fatty-acid amide hydrolase 1 (Mus musculus, UniProt O08914); assay: Inhibition of FAAH in C57B1/6J mouse brain membrane after 20 mins by using oleamide as a substrate by LC-MS method; type: cell membranes
# T1 sequence (O08914 whole entry): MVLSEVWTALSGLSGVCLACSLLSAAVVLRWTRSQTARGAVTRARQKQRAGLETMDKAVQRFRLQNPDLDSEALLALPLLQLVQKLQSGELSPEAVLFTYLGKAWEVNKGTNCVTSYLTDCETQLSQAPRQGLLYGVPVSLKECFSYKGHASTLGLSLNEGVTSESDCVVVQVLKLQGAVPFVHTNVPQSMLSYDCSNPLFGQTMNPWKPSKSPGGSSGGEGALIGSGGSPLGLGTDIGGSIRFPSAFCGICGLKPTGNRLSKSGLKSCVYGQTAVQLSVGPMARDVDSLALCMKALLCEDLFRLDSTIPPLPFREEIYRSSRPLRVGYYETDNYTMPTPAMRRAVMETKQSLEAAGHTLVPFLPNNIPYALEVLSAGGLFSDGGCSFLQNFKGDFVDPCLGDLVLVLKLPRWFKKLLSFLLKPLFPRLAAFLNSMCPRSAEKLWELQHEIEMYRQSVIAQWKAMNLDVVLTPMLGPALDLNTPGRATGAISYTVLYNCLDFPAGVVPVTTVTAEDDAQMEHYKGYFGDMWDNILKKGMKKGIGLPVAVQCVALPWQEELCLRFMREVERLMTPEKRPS
# Summary of the method: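 Mouse brain membrane proteome pre-incubated with inhibitor for 30 min at 37°C, then oleamide (FAAH substrate) added. Hydrolysis quantified by an LC-MS substrate assay.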
# Mus musculus [5] = assay: Antinociceptive activity against formalin-induced pain in C57B1/6J mouse assessed as paw lifting or licking during early phase (0 to 10 mins) at 40 m/kg, po administered 2 hrs before formalin challenge pretreated with rimonabant; type: functional, organism-based
# Mus musculus [6] = assay: Inhibition of MAGL in C57B1/6 mouse nucleus accumbens assessed as increase in interstitial level of 2-AG at 10 mg/kg, ip by following neuronal depolarization by microdialysis; type: functional, organism-based; design: dose 10 mg/kg
# Summary of the method: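 Male C57Bl/6 mice received 10 mg kg^-1 i.p. 1 h before neuronal depolarization. 2-AG and AEA were sampled by in vivo microdialysis from the nucleus accumbens.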
# Mus musculus [7] = assay: Inhibition of ABHD10 in C57B1/6J mouse brain membrane at 16 mg/kg, ip after 4 hrs by competitive activity-based protein profiling-MudPIT method; type: functional, organism-based; design: dose 16 mg/kg
# Summary of the method: (§2)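 Mice were dosed 16 mg kg^-1 i.p. or vehicle and killed at 4 h. Brain membrane proteomes were labelled with FP-biotin, avidin-enriched, trypsin-digested on bead, analysed by multidimensional LC-MS and identified by SEQUEST.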
# Mus musculus [8] = assay: Decrease in arachidonic acid levels in C57B1/6J mouse brain at 16 mg/kg, ip by LC-MS; type: functional, organism-based; design: dose 16 mg/kg
# Summary of the method: (§3)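 Mice received 16 mg kg^-1 i.p. in 4:1 PEG300:Tween80 and were killed at 0.5, 1, 2, 4, 8 and 24 h. Brain lipids, including N-acylethanolamines, MAGs, free fatty acids and arachidonic acid, were measured by LC-MS.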
# [9] = target: Cannabinoid receptor 2 (Homo sapiens) (UniProt P34972); assay: Displacement of [3H]CP-55940 from CB2 expressed in CHO cells after 90 mins by liquid scintillation; type: cell-based
# Sequence of Cannabinoid receptor 2 (Homo sapiens) (P34972 whole entry): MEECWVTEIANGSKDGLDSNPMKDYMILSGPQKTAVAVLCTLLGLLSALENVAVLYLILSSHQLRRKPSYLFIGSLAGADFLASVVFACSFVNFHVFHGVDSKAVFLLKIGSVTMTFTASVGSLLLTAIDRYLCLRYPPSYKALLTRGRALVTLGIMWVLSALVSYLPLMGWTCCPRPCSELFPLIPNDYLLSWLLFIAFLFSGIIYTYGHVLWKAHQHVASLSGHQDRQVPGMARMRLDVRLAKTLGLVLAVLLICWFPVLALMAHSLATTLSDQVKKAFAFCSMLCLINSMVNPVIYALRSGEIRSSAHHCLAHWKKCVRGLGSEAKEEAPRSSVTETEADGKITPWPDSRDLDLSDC
# Mus musculus [10] = assay: Inhibition of FAAH in C57B1/6J mouse brain membrane at 10 mg/kg, ip by competitive activity-based protein profiling method; type: functional, organism-based; design: dose 10 mg/kg
# Mus musculus [11] = assay: Inhibition of ABHD11 in C57B1/6J mouse brain membrane at 16 mg/kg, ip after 4 hrs by competitive activity-based protein profiling-MudPIT method; type: functional, organism-based; design: dose 16 mg/kg; summary of the method: as §2
# Mus musculus [12] = assay: Change in oleic acid in intraperitoneally dosed C57B1/6J mouse brain by LC-MS; type: functional, organism-based
# Summary of the method: (§4)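 Male C57Bl/6J mice given 4, 8, 16 or 40 mg kg^-1 i.p. in 4:1 PEG300:Tween80 at 4 μl g^-1, or vehicle, and killed after 4 h. Whole-brain lipids were quantified by LC-MS.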
# Mus musculus [13] = assay: Inhibition of LYPLA3 in C57B1/6J mouse brain membrane at 16 mg/kg, ip after 4 hrs by competitive activity-based protein profiling-MudPIT method; type: functional, organism-based; design: dose 16 mg/kg; summary of the method: as §1
# Mus musculus [14] = assay: Inhibition of […] in C57B1/6J mouse brain membrane assessed as residual 2-AG hydrolysis activity at 16 mg/kg, ip after 4 hrs relative to control; type: functional; conditions: route intraperitoneal
# Summary of the method: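 Brain membranes from mice given 4-40 mg kg^-1 i.p. for 4 h were assayed for 2-AG hydrolysis by LC-MS substrate assay. Activity is expressed relative to vehicle control.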
# Mus musculus [15] = assay: Inhibition of PAFAH-1Bg in C57B1/6J mouse brain membrane at 16 mg/kg, ip after 4 hrs by competitive activity-based protein profiling-MudPIT method; type: functional, organism-based; design: dose 16 mg/kg; summary of the method: as §1
# Mus musculus [16] = assay: Change in N-acylethanolamine level in C57B1/6J mouse brain at 16 mg/kg, ip by LC-MS; type: functional, organism-based; design: dose 16 mg/kg; summary of the method: as §3
# [17] = target: Cannabinoid receptor 1 (Homo sapiens) (UniProt P21554); assay: Displacement of [3H]rimonabant from CB1 in cerebellar membrane after 90 mins by liquid scintillation; type: cell membranes; conditions: Cerebellum
# Sequence of Cannabinoid receptor 1 (Homo sapiens) (P21554 whole entry): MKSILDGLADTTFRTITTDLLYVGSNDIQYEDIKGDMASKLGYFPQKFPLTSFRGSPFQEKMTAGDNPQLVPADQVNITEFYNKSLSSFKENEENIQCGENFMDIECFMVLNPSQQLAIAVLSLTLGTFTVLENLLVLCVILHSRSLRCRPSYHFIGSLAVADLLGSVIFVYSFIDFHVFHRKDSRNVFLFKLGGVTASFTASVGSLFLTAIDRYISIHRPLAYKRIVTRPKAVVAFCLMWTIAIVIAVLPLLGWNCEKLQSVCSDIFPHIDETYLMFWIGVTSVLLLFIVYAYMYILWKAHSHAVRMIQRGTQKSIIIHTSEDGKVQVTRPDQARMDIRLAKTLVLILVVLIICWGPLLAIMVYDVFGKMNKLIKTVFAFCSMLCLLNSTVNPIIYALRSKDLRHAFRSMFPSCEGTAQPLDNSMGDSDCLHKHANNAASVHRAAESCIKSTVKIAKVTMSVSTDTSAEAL
# Mus musculus [18] = assay: Inhibition of CG167 in C57B1/6J mouse brain membrane at 16 mg/kg, ip after 4 hrs by competitive activity-based protein profiling-MudPIT method; type: functional, organism-based; design: dose 16 mg/kg; summary of the method: as §2
# Mus musculus [19] = assay: Induction of hypothermia in C57B1/6J mouse at 16 mg/kg, ip; type: functional, organism-based; design: dose 16 mg/kg
# Summary of the method: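 Male C57Bl/6J mice, 6-8 weeks, 20-26 g, given 16 mg kg^-1 i.p. in 4:1 v/v PEG300:Tween80 at 4 μl g^-1; vehicle controls received PEG300:Tween80 alone. Cannabinoid effects were scored in the tetrad test.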
# Mus musculus [20] = assay: Inhibition of PREPL in C57B1/6J mouse brain membrane at 16 mg/kg, ip after 4 hrs by competitive activity-based protein profiling-MudPIT method; type: functional, organism-based; design: dose 16 mg/kg; summary of the method: as §1
# Mus musculus [21] = assay: Change in monopalmitoylglycerol levels in intraperitoneally dosed C57B1/6J mouse brain by LC-MS; type: functional, organism-based; summary of the method: as §4
smiles,measurement,setting,value
O=C(Oc1ccc([N+](=O)[O-])cc1)N1CCC(C(O)(c2ccc3c(c2)OCO3)c2ccc3c(c2)OCO3)CC1,inhibition,Mus musculus [1],inactive
same,Activity,Mus musculus [2],Active
same,inhibition,Mus musculus [3],Dose-dependent effect
same,IC50,[4],4 µM
same,Activity,Mus musculus [5],inactive
same,inhibition,Mus musculus [6],Active
same,inhibition,Mus musculus [7],inactive
same,Activity,Mus musculus [8],Active
same,Activity,[9],inactive
same,inhibition,Mus musculus [10],Active
same,inhibition,Mus musculus [11],inactive
same,Activity,Mus musculus [12],inactive
same,inhibition,Mus musculus [13],inactive
same,Activity,Mus musculus [14],35%
same,inhibition,Mus musculus [15],inactive
same,Activity,Mus musculus [16],inactive
same,Activity,[17],inactive
same,inhibition,Mus musculus [18],inactive
same,Activity,Mus musculus [19],Active
same,inhibition,Mus musculus [20],inactive
same,Activity,Mus musculus [21],inactive
